The results in this text go back to ChEMBL document CHEMBL4004837, “Synthesis and Characterization of Urofuranoic Acids: In Vivo Metabolism of 2-(2-Carboxyethyl)-4-methyl-5-propylfuran-3-carboxylic Acid (CMPF) and Effects on in Vitro Insulin Secretion” (J Med Chem, 2017).

The nature of series [1]: Initial plasma concentration in mouse at 3 mg/kg, iv. The format is ADME, organism-based. The procedure, abridged: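 Mouse pharmacokinetics after single intravenous CMPF dosing at 1 or 3 mg/kg. Plasma exposure was followed over time to derive AUC, C0, terminal half-life, clearance and volume of distribution.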
Series [2] in a line: Initial plasma concentration in mouse at 6 mg/kg, iv. The format is ADME, organism-based.
The nature of series [3]: Drug metabolism in CD1 mouse muscle assessed as loss of C2 carboxyl during fragmentation at 6 mg/kg, ip dosed once daily for 3 days followed by dosing of 1:1 mixtures of 2-(2-(Carboxy-13C)ethyl)-4-methyl-5-propylfuran-3-carboxylic-2-13C Acid and test compound on day 4 and 5 measured 1 hr post dose on day 5 by HPLC-MS analysis. The format is ADME, organism-based, Muscle tissue. The conditions noted are these: in vivo. In a few lines:
(§1)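 Mice received CMPF 6 mg/kg intraperitoneally for three days, then 1:1 labeled/unlabeled CMPF mixtures on days four and five. On day five they were euthanized 1 h post-dose, and plasma, adipose, muscle and liver were collected. Samples were analysed by HPLC-MS, with MS/MS of product ions. Metabolites were identified by the distinctive isotope patterns from the 1:1 label mixture.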

The test system of series [4] is Plasma. Nature of the series: Drug metabolism in CD1 mouse plasma assessed as loss of C2 carboxyl during fragmentation at 6 mg/kg, ip dosed once daily for 3 days followed by dosing of 1:1 mixtures of 2-(2-Carboxyethyl)-4-methyl-5-propyl-(3-13C-furan)-3-13Ccarboxylate and test compound on day 4 and 5 measured 1 hr post dose on day 5 by HPLC-MS analysis. Format: ADME, organism-based. The settings on record: in vivo. The procedure, abridged: (§2)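 CMPF given 6 mg/kg i.p. once daily for three days. On days four and five, 1:1 mixtures of stable-isotope-labelled and unlabelled CMPF were dosed. Mice were killed 1 h after the day-five dose. Plasma, adipose, muscle and liver were collected and analysed by HPLC-MS (MS/MS for product ions). Metabolites were identified by their distinctive isotope patterns from the labelled/unlabelled mixture.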

Series [5] in a line: Drug metabolism in CD1 mouse adipose assessed as loss of C2 carboxyl during fragmentation at 6 mg/kg, ip dosed once daily for 3 days followed by dosing of 1:1 mixtures of 2-(2-Carboxyethyl)-4-methyl-5-propyl-(3-13C-furan)-3-13Ccarboxylate and test compound on day 4 and 5 measured 1 hr post dose on day 5 by HPLC-MS analysis. The conditions noted are these: in vivo. Format: ADME, organism-based, Adipose tissue. The procedure, abridged:
as §1

The next series relates to HEK293. Nature of the series: Cytotoxicity against HEK293 cells assessed as fold change in capase3/7 activity by Caspase-Glo 3/7 assay relative to DMSO. The settings on record: human. Format: cell-based.
Series [6] deals with Plasma. Nature of the series: Drug metabolism in CD1 mouse plasma assessed as glycerol conjugate formation at 6 mg/kg, ip dosed once daily for 3 days followed by dosing of 1:1 mixtures of 2-(2-Carboxyethyl)-4-methyl-5-(1-propyl-1-13C)furan-3-carboxylic Acid and test compound on day 4 and 5 measured 1 hr post dose on day 5 by HPLC-MS analysis. The format is ADME, organism-based. The conditions noted are these: in vivo. The procedure, abridged: as §2

Series [7] deals with Liver. Nature of the series: Drug metabolism in CD1 mouse liver assessed as glycerol conjugate formation at 6 mg/kg, ip dosed once daily for 3 days followed by dosing of 1:1 mixtures of 2-(2-Carboxyethyl)-4-methyl-5-(1-propyl-1-13C)furan-3-carboxylic Acid and test compound on day 4 and 5 measured 1 hr post dose on day 5 by HPLC-MS analysis. Format: ADME, organism-based. The settings on record: in vivo. In a few lines:
as §1

The test system of series [8] is Plasma. Kind of series: Drug metabolism in CD1 mouse plasma assessed as diacylglycerol conjugate formation at 6 mg/kg, ip dosed once daily for 3 days followed by dosing of 1:1 mixtures of 2-(2-Carboxyethyl)-4-methyl-5-(1-propyl-1-13C)furan-3-carboxylic Acid and test compound on day 4 and 5 measured 1 hr post dose on day 5 by HPLC-MS analysis. Format: ADME, organism-based. The settings on record: in vivo. The procedure, abridged:
as §2

For series [9], the system named is Liver. Kind of series: Drug metabolism in CD1 mouse liver assessed as diacylglycerol conjugate formation at 6 mg/kg, ip dosed once daily for 3 days followed by dosing of 1:1 mixtures of 2-(2-Carboxyethyl)-4-methyl-5-(1-propyl-1-13C)furan-3-carboxylic Acid and test compound on day 4 and 5 measured 1 hr post dose on day 5 by HPLC-MS analysis. The settings on record: in vivo. The format is ADME, organism-based. In a few lines:
as §1

Series [10] deals with Liver. Kind of series: Drug metabolism in CD1 mouse liver assessed as oxidative metabolites formation at 6 mg/kg, ip dosed once daily for 3 days followed by dosing of 1:1 mixtures of 2-(2-Carboxyethyl)-4-methyl-5-(1-propyl-1-13C)furan-3-carboxylic Acid and test compound on day 4 and 5 measured 1 hr post dose on day 5 by HPLC-MS analysis. Format: ADME, organism-based. The conditions noted are these: in vivo. In a few lines:
as §1

The test system of series [11] is Plasma. Kind of series: Drug metabolism in CD1 mouse plasma assessed as glycerol conjugate formation at 6 mg/kg, ip dosed once daily for 3 days followed by dosing of 1:1 mixtures of 2-(2-(Carboxy-13C)ethyl)-4-methyl-5-propylfuran-3-carboxylic-2-13C Acid and test compound on day 4 and 5 measured 1 hr post dose on day 5 by HPLC-MS analysis. The format is ADME, organism-based. The conditions noted are these: in vivo. The procedure, abridged:
as §2

The nature of series [12]: Drug metabolism in CD1 mouse muscle assessed as oxidative metabolites formation at 6 mg/kg, ip dosed once daily for 3 days followed by dosing of 1:1 mixtures of 2-(2-(Carboxy-13C)ethyl)-4-methyl-5-propylfuran-3-carboxylic-2-13C Acid and test compound on day 4 and 5 measured 1 hr post dose on day 5 by HPLC-MS analysis. Format: ADME, organism-based, Muscle tissue. The conditions noted are these: in vivo. In a few lines:
as §1

Series [13] deals with Liver. Nature of the series: Drug metabolism in CD1 mouse liver assessed as oxidative metabolites formation at 6 mg/kg, ip dosed once daily for 3 days followed by dosing of 1:1 mixtures of 2-(2-(Carboxy-13C)ethyl)-4-methyl-5-propylfuran-3-carboxylic-2-13C Acid and test compound on day 4 and 5 measured 1 hr post dose on day 5 by HPLC-MS analysis. The format is ADME, organism-based. The conditions noted are these: in vivo. The procedure, abridged:
as §1

Series [14] has as its system Plasma. Nature of the series: Drug metabolism in CD1 mouse plasma assessed as glycerol conjugate formation at 6 mg/kg, ip dosed once daily for 3 days followed by dosing of 1:1 mixtures of 2-(2-Carboxyethyl)-4-methyl-5-propyl-(3-13C-furan)-3-13Ccarboxylateand test compound on day 4 and 5 measured 1 hr post dose on day 5 by HPLC-MS analysis. Format: ADME, organism-based. The conditions noted are these: in vivo. In a few lines: as §2

Series [15] relates to Liver. Kind of series: Drug metabolism in CD1 mouse liver assessed as glycerol conjugate formation at 6 mg/kg, ip dosed once daily for 3 days followed by dosing of 1:1 mixtures of 2-(2-Carboxyethyl)-4-methyl-5-propyl-(3-13C-furan)-3-13Ccarboxylateand test compound on day 4 and 5 measured 1 hr post dose on day 5 by HPLC-MS analysis. The format is ADME, organism-based. The conditions noted are these: in vivo. The procedure, abridged:
as §1

The nature of series [16]: Drug metabolism in CD1 mouse adipose assessed as glycerol conjugate formation at 6 mg/kg, ip dosed once daily for 3 days followed by dosing of 1:1 mixtures of 2-(2-Carboxyethyl)-4-methyl-5-propyl-(3-13C-furan)-3-13Ccarboxylateand test compound on day 4 and 5 measured 1 hr post dose on day 5 by HPLC-MS analysis. Format: ADME, organism-based, Adipose tissue. The conditions noted are these: in vivo. The procedure, abridged:
as §1

Series [17] deals with Liver. Kind of series: Drug metabolism in CD1 mouse liver assessed as oxidative metabolites formation at 6 mg/kg, ip dosed once daily for 3 days followed by dosing of 1:1 mixtures of 2-(2-Carboxyethyl)-4-methyl-5-propyl-(3-13C-furan)-3-13Ccarboxylateand test compound on day 4 and 5 measured 1 hr post dose on day 5 by HPLC-MS analysis. The format is ADME, organism-based. The settings on record: in vivo. The procedure, abridged:
as §1

The nature of series [18]: Effect on insulin content in glucose-stimulated mouse pancreatic islet at 200 uM incubated for 24 hrs followed by glucose stimulation for 20 mins by HTRF assay. Format: ADME, cell-based. The procedure, abridged:
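Mouse islets treated with compounds at 200 µM. Insulin secretion was then measured under low- and high-glucose GSIS conditions and under KCl stimulation, and intracellular insulin content was measured. Mean of n = 4-5 experiments with SEM.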
A general note: Time-resolved FRET reads energy transfer from a long-lived donor to a nearby acceptor.

The nature of series [19]: Suppression of glucose stimulated insulin secretion in mouse pancreatic islet at 200 uM incubated for 24 hrs followed by glucose stimulation for 20 mins by HTRF assay relative to control.

As to `CCCc1oc(CCC(=O)O)c(C(=O)O)c1C`, the C0 in series [1] was 130 µM; in series [2], 200 to 250 µM. For the same compound, the Drug metabolism entry in series [3] is “Metabolite_Detected”; in the series on Plasma [4], “Metabolite_Detected”; in series [5], “Metabolite_Detected”; in the series on Plasma [6], “Metabolite_Notdetected”; in the series on Liver [7] it was “Metabolite_Notdetected”; in the series with Plasma [8], “Metabolite_Notdetected”. Besides, the Drug metabolism entry (in the series with Liver [9]; with Liver [10]; in the series on Plasma [11]; in [12]; with Liver [13]; in the series on Plasma [14]) was “Metabolite_Notdetected” in each case. Also, the Drug metabolism result (in the series with Liver [15]; in [16]; in the series with Liver [17]) was “Metabolite_Notdetected” in each case. Further, in the series with HEK293, the fold change (FC) lay in the range of 0.8 to 1.1. Besides, the Activity entry is recorded as “Non-Toxic” in series [18] and “Toxic” in series [19].
